Experimental data published in ChEMBL document CHEMBL3792351, “Synthesis and anti-inflammatory activity evaluation of a novel series of 6-phenoxy-[1,2,4]triazolo[3,4-a]phthalazine-3-carboxamide derivatives” (Bioorg Med Chem Lett, 2016).
The source made the active and inactive calls. The rule behind the calls is not given here.

Experiments:
[1] = test system: HeLa; assay: Inhibition of TNFalpha-induced NFkappaB (unknown origin) activation expressed in human HeLa cells at 100 uM pre-incubated for 8 hrs followed by stimulation with TNFalpha for 8 hrs by luciferase reporter assay; type: cell-based
Procedure, shortened: (§1)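 HeLa cells transiently transfected 48 h with NF-κB-dependent luciferase reporter, pretreated 8 h with compounds (100 μM screen or indicated concentrations), then TNF-α (10 ng/ml) 8 h; luciferase activity read. Mean ± standard deviation, three independent experiments; compared with TNF-α-stimulated cells.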

[2] = test system: Mus musculus; assay: Antiinflammatory activity in Kunming mouse assessed as inhibition of xylene-induced ear edema at 50 mg/kg, po administered 6 hrs before xylene challenge measured after 30 mins relative to vehicle treated control; type: functional
Procedure, shortened: (§2)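 Kunming mice (18-22 g), xylene ear edema; compound given orally at 1, 2, 3, 4, 5 or 6 h before xylene application. Inhibition (%) vs vehicle control group at the corresponding time; p<0.05 vs vehicle.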

[3] = test system: HeLa; assay: Cytotoxicity against human HeLa cells assessed as cell viability at 100 uM after 24 hrs by MTT assay; type: cell-based
Procedure, shortened: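 HeLa cells treated with compounds at indicated concentrations for 24 h; viability by MTT. Mean ± standard deviation of three independent experiments.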

[4] = test system: Mus musculus; assay: Antiinflammatory activity in Kunming mouse assessed as inhibition of xylene-induced ear edema at 50 mg/kg, po administered 1 hr before xylene challenge measured after 30 mins relative to vehicle treated control; type: functional; procedure, shortened: as §2
[5] = test system: Mus musculus; assay: Antiinflammatory activity in Kunming mouse assessed as inhibition of xylene-induced ear edema at 50 mg/kg, ip administered 0.5 hrs before xylene challenge measured after 30 mins relative to vehicle treated control; type: functional
Procedure, shortened: (§3)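 Xylene-induced ear edema, Kunming mice (18-22 g), 8 per group; drug-treated, indomethacin and normal control groups; single i.p. dose. Edema reported in mg (mean ± SEM), inhibition rate (%) vs DMSO vehicle group; p<0.05 vs vehicle.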

[6] = test system: HeLa; assay: Inhibition of TNFalpha-induced NFkappaB (unknown origin) activation expressed in human HeLa cells pre-incubated for 8 hrs followed by stimulation with TNFalpha for 8 hrs by luciferase reporter assay; type: cell-based; procedure, shortened: as §1
[7] = test system: Mus musculus; assay: Antiinflammatory activity in Kunming mouse assessed as inhibition of xylene-induced ear edema at 50 mg/kg, po administered 5 hrs before xylene challenge measured after 30 mins relative to vehicle treated control; type: functional; procedure, shortened: as §2
[8] = test system: Mus musculus; assay: Antiinflammatory activity in Kunming mouse assessed as inhibition of xylene-induced ear edema at 50 mg/kg, po administered 4 hrs before xylene challenge measured after 30 mins relative to vehicle treated control; type: functional; procedure, shortened: as §2
[9] = test system: Mus musculus; assay: Antiinflammatory activity in Kunming mouse assessed as inhibition of xylene-induced ear edema at 50 mg/kg, po administered 3 hrs before xylene challenge measured after 30 mins relative to vehicle treated control; type: functional; procedure, shortened: as §2
[10] = test system: Mus musculus; assay: Antiinflammatory activity in Kunming mouse assessed as inhibition of xylene-induced ear edema at 50 mg/kg, po administered 2 hrs before xylene challenge measured after 30 mins relative to vehicle treated control; type: functional; procedure, shortened: as §2
[11] = test system: Mus musculus; assay: Antiinflammatory activity in Kunming mouse assessed as inhibition of xylene-induced ear edema at 100 mg/kg, po administered 2 hrs before xylene challenge measured after 30 mins relative to vehicle treated control; type: functional
[12] = test system: Mus musculus; assay: Antiinflammatory activity in Kunming mouse assessed as inhibition of xylene-induced ear edema at 100 mg/kg, po administered 3 hrs before xylene challenge measured after 30 mins relative to vehicle treated control; type: functional
[13] = test system: Mus musculus; assay: Antiinflammatory activity in Kunming mouse assessed as inhibition of xylene-induced ear edema at 100 mg/kg, po administered 6 hrs before xylene challenge measured after 30 mins relative to vehicle treated control; type: functional
[14] = test system: Mus musculus; assay: Antiinflammatory activity in Kunming mouse assessed as inhibition of xylene-induced ear edema at 100 mg/kg, ip administered 0.5 hrs before xylene challenge measured after 30 mins relative to vehicle treated control; type: functional; procedure, shortened: as §3
[15] = test system: Mus musculus; assay: Antiinflammatory activity in Kunming mouse assessed as inhibition of xylene-induced ear edema at 100 mg/kg, po administered 4 hrs before xylene challenge measured after 30 mins relative to vehicle treated control; type: functional
[16] = test system: Mus musculus; assay: Antiinflammatory activity in Kunming mouse assessed as inhibition of xylene-induced ear edema at 100 mg/kg, po administered 1 hr before xylene challenge measured after 30 mins relative to vehicle treated control; type: functional
[17] = test system: Mus musculus; assay: Antiinflammatory activity in Kunming mouse assessed as inhibition of xylene-induced ear edema at 100 mg/kg, po administered 5 hrs before xylene challenge measured after 30 mins relative to vehicle treated control; type: functional

NC(=O)c1nnc2c3ccccc3c(Oc3ccc(F)cc3)nn12
inhibition [1]: Active

COc1ccc(Oc2nn3c(C(N)=O)nnc3c3ccccc23)cc1
inhibition [1]: Active

Cc1ccc(Oc2nn3c(C(N)=O)nnc3c3ccccc23)cc1
inhibition [1]: Active

NC(=O)c1nnc2c3ccccc3c(Oc3ccccc3F)nn12
inhibition [1]: Active

Cc1cccc2c3c(ccc12)C1=C(C(=O)C3=O)[C@@H](C)CO1
inhibition [1]: Active

NC(=O)c1nnc2c3ccccc3c(Oc3ccc(Br)cc3)nn12
inhibition [1]: Active

Cc1cccc(Oc2nn3c(C(N)=O)nnc3c3ccccc23)c1
inhibition in vivo at 50 mg/kg [2]: 8.19%
Activity [3]: Non-toxic
inhibition in vivo at 50 mg/kg [4]: 5.63%
inhibition in vivo at 50 mg/kg [5]: 58.2%
inhibition [6]: Dose-dependent effect
inhibition in vivo at 50 mg/kg [7]: 22.4%
inhibition in vivo at 50 mg/kg [8]: 38.9%
inhibition in vivo at 50 mg/kg [9]: 22.7%
inhibition in vivo at 50 mg/kg [10]: 8.92%
inhibition [1]: Active

NC(=O)c1nnc2c3ccccc3c(Oc3ccc(Cl)cc3)nn12
inhibition [1]: Active

Cc1ccccc1Oc1nn2c(C(N)=O)nnc2c2ccccc12
inhibition [1]: Active

COc1ccc2c(c1)c(CC(=O)O)c(C)n2C(=O)c1ccc(Cl)cc1 [INDOMETHACIN]
inhibition in vivo at 100 mg/kg [11]: 22.5%
inhibition in vivo at 100 mg/kg [12]: 27.7%
inhibition in vivo at 100 mg/kg [13]: 29.6%
inhibition in vivo at 100 mg/kg [14]: 59.2%
inhibition in vivo at 100 mg/kg [15]: 63.4%
inhibition in vivo at 100 mg/kg [16]: 19.1%
inhibition in vivo at 100 mg/kg [17]: 53.5%

NC(=O)c1nnc2c3ccccc3c(Oc3cccc(F)c3)nn12
inhibition [1]: Active

NC(=O)c1nnc2c3ccccc3c(Oc3ccc(Cl)cc3Cl)nn12
Activity [3]: Toxic
inhibition [6]: Dose-dependent effect
inhibition [1]: Active

NC(=O)c1nnc2c3ccccc3c(Oc3cccc(Cl)c3)nn12
inhibition [1]: Active
